Several values for one entry are separate records, joined by “and”; a condition that tells them apart may be missing. Equal entries are not always repeated.
What was measured:
[1] = target: T1, EphA4 (Mus musculus, UniProt Q03137); assay: ELISA, ephrin-A5 AP binding to immobilized EphA4 Fc
Outline: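 Mouse EphA4 Fc was captured at 1 μg/ml on protein A wells. Ephrin-A5 AP (~0.01 nM for IC50) from HEK293 supernatant was added with test compound for 2 h in TBST and read with p-nitrophenylphosphate, minus Fc-only background. For reversibility, compound was incubated 2 h, washed 30 min, then ephrin-A5 AP added for 1 h. For mode of inhibition, ephrin-A5 AP was titrated per compound concentration and fitted one-site; Ki came from KD/Bmax versus inhibitor regression.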
Target sequence in this assay (Q03137 20-547 limits assumed): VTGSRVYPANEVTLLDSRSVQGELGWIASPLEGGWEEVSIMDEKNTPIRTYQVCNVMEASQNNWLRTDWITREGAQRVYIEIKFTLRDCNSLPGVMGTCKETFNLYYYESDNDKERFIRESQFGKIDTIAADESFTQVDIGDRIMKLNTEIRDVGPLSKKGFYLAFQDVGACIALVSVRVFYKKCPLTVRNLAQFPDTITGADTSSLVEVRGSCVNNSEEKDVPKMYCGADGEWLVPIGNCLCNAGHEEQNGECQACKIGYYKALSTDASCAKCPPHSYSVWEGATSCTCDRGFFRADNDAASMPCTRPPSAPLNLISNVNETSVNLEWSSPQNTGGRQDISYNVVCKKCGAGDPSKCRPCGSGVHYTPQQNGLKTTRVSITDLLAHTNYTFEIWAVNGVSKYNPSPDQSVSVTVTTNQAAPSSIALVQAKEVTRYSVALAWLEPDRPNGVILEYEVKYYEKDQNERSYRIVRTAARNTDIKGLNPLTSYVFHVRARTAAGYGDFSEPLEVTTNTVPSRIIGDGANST

[2] = target: T1, EphA4; assay: Ephrin-A5 Fc-induced EphA4 tyrosine phosphorylation in HT22 cells; type: cell-based; conditions: read-out: IC50, EphA4 tyrosine phosphorylation, 0.5 μg/mL ephrin-A5 Fc, ELISA
Outline: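 HT22 cells at ~70% confluency were serum-starved 1 h, given test compound (final DMSO ≤0.4%) for 15 min, then ephrin-A5 Fc for 20 min with compound still present. After modified RIPA lysis, phospho and total EphA4 were read by capture ELISA (anti-phosphotyrosine 1:500; cytoplasmic anti-EphA4 1:1,000), with ABTS at A405. Values were normalized to ephrin-only cells; IC50 came from 3–9 measurements.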
Target sequence in this assay (Q03137 20-986): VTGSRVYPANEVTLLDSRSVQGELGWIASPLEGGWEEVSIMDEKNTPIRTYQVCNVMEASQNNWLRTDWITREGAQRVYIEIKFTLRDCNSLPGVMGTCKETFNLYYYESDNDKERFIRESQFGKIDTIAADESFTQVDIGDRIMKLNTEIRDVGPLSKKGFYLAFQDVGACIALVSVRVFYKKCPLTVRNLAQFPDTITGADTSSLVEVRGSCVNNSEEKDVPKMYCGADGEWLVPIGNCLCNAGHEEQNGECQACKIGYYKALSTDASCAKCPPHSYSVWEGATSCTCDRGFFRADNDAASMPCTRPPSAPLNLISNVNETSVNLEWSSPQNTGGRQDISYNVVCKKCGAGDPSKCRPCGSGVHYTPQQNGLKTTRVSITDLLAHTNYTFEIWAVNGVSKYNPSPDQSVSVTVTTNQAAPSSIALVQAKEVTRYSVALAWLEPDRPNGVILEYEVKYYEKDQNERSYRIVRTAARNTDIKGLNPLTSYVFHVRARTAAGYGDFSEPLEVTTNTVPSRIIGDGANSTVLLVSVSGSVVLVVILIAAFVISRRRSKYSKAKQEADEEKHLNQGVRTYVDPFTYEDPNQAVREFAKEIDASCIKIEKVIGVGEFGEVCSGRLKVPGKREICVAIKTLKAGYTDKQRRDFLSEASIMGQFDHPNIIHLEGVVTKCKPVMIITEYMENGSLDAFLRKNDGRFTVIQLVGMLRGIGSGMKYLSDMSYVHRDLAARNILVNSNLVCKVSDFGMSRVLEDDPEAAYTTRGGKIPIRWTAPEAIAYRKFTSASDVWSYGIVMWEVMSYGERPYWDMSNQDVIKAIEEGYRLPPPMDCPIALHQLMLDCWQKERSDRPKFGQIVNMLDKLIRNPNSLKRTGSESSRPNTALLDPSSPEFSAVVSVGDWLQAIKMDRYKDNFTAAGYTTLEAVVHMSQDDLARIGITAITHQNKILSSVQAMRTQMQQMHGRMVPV

[3] = test system: EphA7; assay: ELISA, ephrin-A5 AP binding to immobilized EphA7 Fc
[4] = test system: EphA4 ephrin-binding domain mutants; assay: Wild-type and mutant EphA4 AP binding to immobilized ephrin-A5 Fc; set-up: species or system human; conditions: EphA4 AP mutants vs wild-type
Outline: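 Wild-type and point-mutant human EphA4 ephrin-binding domains fused to alkaline phosphatase were added at 0.01 nM final to wells precoated with protein A and ephrin-A5 Fc, with or without test compound. Bound AP was read with p-nitrophenylphosphate. IC50 values from 2–3 separate experiments were compared with wild-type by one-way ANOVA and Dunnett's post-hoc test.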

[5] = target: EphA2 (Mus musculus, UniProt Q03145); assay: ELISA, ephrin-A5 AP binding to immobilized EphA2 Fc; conditions: read-out: IC50 ± SE EphA2 ephrin-A5
EphA2, sequence (Q03145 26-538): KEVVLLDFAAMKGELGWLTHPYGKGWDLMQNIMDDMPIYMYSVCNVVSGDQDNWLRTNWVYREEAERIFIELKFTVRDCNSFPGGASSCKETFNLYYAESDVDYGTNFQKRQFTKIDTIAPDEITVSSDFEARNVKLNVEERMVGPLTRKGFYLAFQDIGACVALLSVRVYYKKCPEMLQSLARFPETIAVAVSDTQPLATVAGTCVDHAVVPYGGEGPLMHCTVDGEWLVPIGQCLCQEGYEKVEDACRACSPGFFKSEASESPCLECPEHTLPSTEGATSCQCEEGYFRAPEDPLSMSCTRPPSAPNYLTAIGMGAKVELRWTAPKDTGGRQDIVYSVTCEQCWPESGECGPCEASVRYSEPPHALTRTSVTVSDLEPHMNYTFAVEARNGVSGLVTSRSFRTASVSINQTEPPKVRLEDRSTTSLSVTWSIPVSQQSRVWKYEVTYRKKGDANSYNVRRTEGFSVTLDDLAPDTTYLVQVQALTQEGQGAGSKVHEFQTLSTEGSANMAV

[6] = test system: HUVECs; assay: Capillary-like tube formation assay, HUVECs on Matrigel; type: cell-based, human; conditions: 18 hours
Outline: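 HUVECs (2.3 × 10⁴) were seeded on Matrigel-precoated wells in complete HUVEC medium containing test compound or DMSO control and grown for 18 h. Polygons were counted from phase-contrast images, 2–4 pictures from each of 3–6 wells. Counts were compared with DMSO-only wells by one-way ANOVA with Dunnett's post-hoc test.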

[7] = target: T2, EphB4 (Mus musculus, UniProt P54761); assay: Ephrin-B2 Fc-induced EphB4 tyrosine phosphorylation in B16 melanoma cells; type: cell-based; conditions: relative to EphA2 and EphA4
T2 sequence (P54761 16-987): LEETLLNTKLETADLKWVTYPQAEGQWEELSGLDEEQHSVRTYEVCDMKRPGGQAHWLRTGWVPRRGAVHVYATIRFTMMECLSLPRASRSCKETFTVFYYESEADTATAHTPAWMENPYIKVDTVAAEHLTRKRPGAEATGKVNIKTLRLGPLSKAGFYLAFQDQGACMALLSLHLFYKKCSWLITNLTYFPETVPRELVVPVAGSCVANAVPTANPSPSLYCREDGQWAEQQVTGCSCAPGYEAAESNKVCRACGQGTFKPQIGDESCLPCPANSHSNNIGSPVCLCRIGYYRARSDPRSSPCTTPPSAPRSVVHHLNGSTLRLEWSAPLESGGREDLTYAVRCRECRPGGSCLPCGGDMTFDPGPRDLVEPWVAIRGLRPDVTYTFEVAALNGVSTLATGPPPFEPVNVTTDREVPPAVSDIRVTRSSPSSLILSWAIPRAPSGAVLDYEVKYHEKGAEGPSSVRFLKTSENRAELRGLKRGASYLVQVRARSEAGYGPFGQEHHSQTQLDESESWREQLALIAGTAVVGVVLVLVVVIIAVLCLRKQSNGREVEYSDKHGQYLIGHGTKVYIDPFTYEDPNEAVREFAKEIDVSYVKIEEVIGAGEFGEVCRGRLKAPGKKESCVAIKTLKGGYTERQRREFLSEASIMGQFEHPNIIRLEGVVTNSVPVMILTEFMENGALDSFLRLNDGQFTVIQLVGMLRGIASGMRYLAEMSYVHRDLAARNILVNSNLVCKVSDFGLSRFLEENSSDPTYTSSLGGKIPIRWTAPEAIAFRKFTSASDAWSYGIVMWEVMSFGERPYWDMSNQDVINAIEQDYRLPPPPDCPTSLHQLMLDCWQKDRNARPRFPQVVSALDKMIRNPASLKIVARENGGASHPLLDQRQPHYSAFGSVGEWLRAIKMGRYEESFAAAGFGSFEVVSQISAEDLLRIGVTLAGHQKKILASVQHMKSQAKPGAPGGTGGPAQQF
Outline: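 Cells were serum-starved 1–2 h and pretreated 15 min with test compound (DMSO ≤0.4% final). They were then stimulated 20 min with compound present: COS cells with 0.8 μg/mL ephrin-B2 Fc, and B16 melanoma cells with 1.5 μg/mL anti-Fc-preclustered ephrin-B2 Fc, or Fc control. Lysates were made in modified RIPA. EphB2 (COS; 7 μg antibody) or EphB4 (B16; 20 μg antibody) was immunoprecipitated, probed for phosphotyrosine, then reprobed for the receptor.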

In the case of `O=C(Oc1cc(O)cc2c1C[C@@H](OC(=O)c1cc(O)c(O)c(O)c1)[C@@H](c1cc(O)c(O)c(O)c1)O2)c1cc(O)c(O)c(O)c1` [epigallocatechin-3,5-digallate], the “reversibility of inhibition of EphA4-ephrin-A5 binding” value ([1]; compound washed out before adding ephrin-A5 AP) is reported as “reversible”, the IC50 ([1]; read-out: IC50, inhibition of EphA4-ephrin-A5 binding (text)) is reported as 8 µM and the IC50 ([1]; read-out: IC50, inhibition of EphA4-ephrin-A5 binding (text), listed as Epigallocatechin-3,5-digallate) is reported as less than 10 µM. For the same compound, the IC50 ([1]; read-out: IC50 ± SE EphA4 ephrin-A5) was 7.4 ± 1.8 µM, the “mode of inhibition of ephrin-A5 binding to EphA4” value ([1]; similar Bmax, increasing KD) was “competitive inhibitors” and the IC50 [2] was 190 µM and ~190 µM. For the same compound, the “inhibition of ephrin binding to EphA7” value [3] was “detectably inhibited, but with lower potency”, the “effect of other EphA4 mutations, such as D123A, on inhibitory activity” value [4] was “did not detectably affect” and the IC50 [5] was 40 ± 3.8 µM. For the same compound, the capillary-like tube formation ([6]; 20 μM to 200 μM) was “dose-dependent inhibitory effect”, the capillary-like tube formation ([6]; at 50 μM) was “inhibit” and the “inhibition of EphB4 phosphorylation” value [7] was “at higher concentrations”.

Source: publication PMC3677025 (Pharmacological research : the official journal of the …, 2012)
